95 compounds from ChEMBL document CHEMBL4513216, “Probing the Open Global Health Chemical Diversity Library for Multistage-Active Starting Points for Next-Generation Antimalarials” (ACS Infect Dis, 2020) can be followed below.

Each structure is given as a SMILES string.

This series is described as follows: Toxicity liver stage against HepG2, at 10uM. Format: cell-based. Also on record: test concentration 10 uM, cell line HepG2-A16-CD81EGFP. The note with it: human, HepG2-A16-CD81EGFP cells; read-out: INHIBITION
Summed up: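 Uninfected HepG2-A16-CD81EGFP cells, 3 × 10^3 per well, 1536-well, plated on prespotted compound at 10 μM final, parasite-free screening media added to match infected plates; puromycin 10 μM positive, DMSO 0.5% negative; run in parallel with 48 h PbLuc assay at 37 °C, 5% CO2; viability by CellTiter-Glo luminescence, normalized to controls.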
`CC1CCN(CC(=O)N(C)CCc2noc(C3CC3)n2)C1=O` (stereo not given): the cytotoxicity at 10 µM was -133%.

Take `CC(=O)N1C[C@@H](c2ccsc2)[C@@H]2CN(Cc3cccc(Cl)c3)CC[C@@H]21`: the cytotoxicity at 10 µM is 13.1%. The figure for `CC(=O)N[C@@H](CC(C)C)C(=O)N1CCC(n2cc(CO)nn2)CC1` is 9.56%; for `Cc1ccc(C(C)N(C)Cc2nc3c(cnn3C)c(=O)[nH]2)s1` (stereo not given) it is -4.31%; for `Cc1ccc2c(c1)C(=O)CC1(CCN(Cc3ccccc3)CC1)O2` it is 2.81%. The figure for `CC(C)(C)CC(=O)N1CC[C@@H](CC(=O)O)[C@@H](CCN2CCCCC2)C1` is -1.11%.

Turning to `CN(C)c1ccc(CNC(=O)NCCc2cccs2)cn1`, the cytotoxicity at 10 µM is -2.8%.

Turning to `COCCNC(=O)c1cc2c(c3ccccc3n2C)n1C(=O)N(C)C`, the cytotoxicity at 10 µM is -72.6%. As for `Cc1ccnc(NC(=O)c2ccc(C)o2)c1`, the cytotoxicity at 10 µM is -4.33%. The figure for `CCc1ccc(-c2ncc3c(n2)N(C)CCN(CCN(C)C)C3=O)cc1` is -9.52%; for `CC(C)CN1C(=O)C2(CCCC2)NC1c1c[nH]nc1-c1cccnc1` (stereo not given) it is 7.76%; for `Cn1nccc1C(=O)N1Cc2cc(Cl)ccc2OC2(CCOCC2)C1` it is 19.7%. With `Cc1nccc(-c2cccc(NCc3nc(C(C)C)no3)c2)n1`, the cytotoxicity at 10 µM was found to be 5.75%. The figure for `COc1ccc(F)c(F)c1CN1CCC2(CC1)[C@H](O)C[C@@H]2OCCN` is -14.5%.

In the case of `Cc1ccc(CN(CCCN(C)C)Cc2cnc(N(C)C)nc2)o1`, the cytotoxicity at 10 µM was 2.26%. The figure for `COCCN1CCCC(O)(CN2CCCN(c3ncccn3)CC2)C1=O` (stereo not given) is -3.95%; for `O=C(NC[C@]12COC[C@H]1CN(Cc1cccnc1)C2)c1ccsc1` it is 2.95%; for `CCOc1ccccc1NC(C)C(=O)N(C)Cc1cccc(F)c1` (stereo not given) it is 12.1%. The figure for `COc1ccc(N2CCCC3(C2)CN(c2cccnc2)CCO3)cc1` (stereo not given) is 6.59%.

For the compound `NC(=O)CCn1cc(CNCc2csc(N)n2)c2ccccc21`, the cytotoxicity at 10 µM is 6.7%. The figure for `COc1cccc(C(=O)N2CCN(C(=O)CCn3ccnc3)CC2)c1` is 10.3%; for `CCCS(=O)(=O)NCC(C)(O)c1ccsc1` (stereo not given) it is -1.7%; for `Cc1cc2nc(CO[C@H]3CN(C4CCN(C)CC4)C[C@H]3F)[nH]c2cc1C` it is -11.6%.

Regarding `CN1CCN(C2CCN(Cc3ccc(Cl)cc3)CC2)C1=O`, the cytotoxicity at 10 µM was 7.9%.

Turning to `CC(C)c1ncncc1C(=O)NCCN1CCCCC1C` (stereo not given), the cytotoxicity at 10 µM is -6.06%. The figure for `Fc1cnc(N2CCc3nnc(COc4ccccn4)n3CC2)nc1` is 8.13%.

In the case of `Cc1cccc2nc(C(=O)N3CCC(Nc4cccnn4)CC3)cn12`, the cytotoxicity at 10 µM was -0.77%. The figure for `O=C(NCC1CN(c2ncccn2)Cc2nccn2C1)c1cccnc1` (stereo not given) is -143%. The figure for `CC(=O)N1CCC2(CC1)CN(C(=O)C1CC1)c1ccc(F)cc12` is 2.05%; for `O=C([C@H]1CCCO1)N1CC[C@@H](O)[C@@H]1Cc1ccccc1` it is 1.41%; for `Cc1cc(CCC2CN(Cc3ccccc3C(=O)O)CCO2)ncn1` (stereo not given) it is -19.9%.

As for `C=Cc1ccc(CN2CCCC3(CNC(=O)c4ccccc4O3)C2)cc1` (stereo not given), the cytotoxicity at 10 µM is -22.6%.

Consider `Cc1ccc(OCCC(=O)NCCCN2CCCC2=O)c(C)c1`, for which the cytotoxicity at 10 µM was -1.08%. The figure for `CN(C)C(=O)N1CCN(Cc2noc(Cc3ccccc3)n2)CC1` is -8.8%; for `CC1(C)CN(C(CNC2=NCCN2)c2ccc(Cl)cc2)CCO1` (stereo not given) it is 8%. In the case of `Cc1noc(CCCC(=O)NC(C)c2cn(-c3ccccc3)nn2)n1` (stereo not given), the cytotoxicity at 10 µM was -8.18%. As to `CN1CCCC(CCCc2cccnc2)(C(N)=O)C1` (stereo not given), the cytotoxicity at 10 µM was -7.86%. The figure for `CC(C)(C)c1oc(C(N)=O)cc1CN1CCCCC(N)C1` (stereo not given) is 5.94%; for `CCn1cc(NC(=O)NCc2ccc(CO)c(F)c2)cn1` it is 8.69%; for `CNC(=O)c1[nH]nc2c1CN(c1cc(C3CCCNC3)nc(C)n1)CC2` (stereo not given) it is -51.8%. The figure for `CC(C)CSCCCNC(=O)C1CCOCC1` is -3.65%; for `COCCN(Cc1nc2c(cnn2C)c(=O)[nH]1)C(C)COC` (stereo not given) it is -4.6%. The figure for `CCN(CC)Cc1nnc2sc(C(C)Oc3ccccc3)nn12` (stereo not given) is 8.35%; for `COCCNC(=O)[C@H]1C[C@@](CC(C)C)(C(=O)O)N(C)[C@H]1c1cccnc1` it is -6.16%.

For `O=S(=O)(c1cc2ccccc2o1)N1CCCC1`, the cytotoxicity at 10 µM was 20.2%. The figure for `CN(C)C(=O)CN1CCCCC1c1nc(N)ncc1-c1cccc(F)c1` (stereo not given) is -3.68%; for `COC(=O)C(C)(C)NC(=O)C1CC(=O)N(C2CCCC2)C1` (stereo not given) it is -10.3%; for `CCOc1nc2cnccc2n(CC(=O)Nc2ccccc2OC)c1=O` it is -15%.

`Cc1[nH]c2c(C)ccc(C)c2c1CC(=O)NCCCNc1cccnc1`: the cytotoxicity at 10 µM is 0.0773%.

Turning to `CCc1ccc(NC(=O)CCN2CC(n3nc(C)cc3C)C2)cc1`, the cytotoxicity at 10 µM is -8.03%. The figure for `CCOCCC(=O)N1C[C@@H]2CC[C@H]1CN(Cc1ccncc1)C2` is -11.1%; for `Cc1nc(CN2CCN(C(C)c3nc(C4CC4)no3)CC2)no1` (stereo not given) it is -6.34%; for `COCCN(C)C[C@H]1C[C@@H](CO)CN(C(=O)c2ccn(C)c(=O)c2)C1` it is 2.14%.

As for `N#Cc1cccc(C(=O)NS(=O)(=O)c2ccc(C#N)c(Cl)c2)c1`, the cytotoxicity at 10 µM was -3.54%. The figure for `Cc1cc(C)nc(N2CCC(c3nnc(CN(C)C)n3C3CC3)CC2)n1` is -0.578%; for `COc1cnc(N2CCN(C)CC2)nc1-c1ccnn1C` it is 0.868%; for `CC(C)C1SCC(=O)Nc2c1c(O)nn2C1CCCCC1` (stereo not given) it is 2.42%.

With `O=C1CN(c2ccc(CNC(=O)Nc3nnc(C4CC4)s3)cc2)CCN1`, the cytotoxicity at 10 µM was -3.73%.

Take `CC(O)Cc1cn(CC2CCN(c3nccc4occc34)CC2)nn1` (stereo not given): the cytotoxicity at 10 µM is -6.64%. The figure for `CCn1ncc2c1C(COCC1CC1)N(C(=O)c1ccncn1)CC2` (stereo not given) is -147%; for `Cc1ccccc1C(C#N)NC(=O)CCCOc1cccnc1` (stereo not given) it is -0.398%.

As for `COc1ncccc1C(=O)N1CCC(Nc2ccc(C)nn2)CC1`, the cytotoxicity at 10 µM was -18.1%. The figure for `COCC1CN(C(=O)C2=CCCC2)Cc2cnn(CC3CC3)c21` (stereo not given) is 9.61%; for `O=C(c1cccc(CNCC=Cc2ccccc2)c1)N1CCCC1` it is 9.46%. The figure for `COC(=O)c1cccn1C1CCN(C(=O)c2ccc(C)cc2O)CC1` is -6.97%; for `Cc1ccc(CN2Cc3nccn3CC(CN(C)C)C2)s1` (stereo not given) it is -82.4%. The figure for `CCN1CCN(S(=O)(=O)c2ccc(Cc3cc(C)n[nH]c3=O)cc2)CC1` is -8.25%; for `CCC1=N[C@@]2(CC[C@@H]3CN(Cc4ccc(Cl)cc4)C[C@@H]32)C(=O)N1` it is 3.6%. As for `CC(C)(C)c1ccc(-c2n[nH]c3c2CN(CC2CCOC2)CC3)cc1` (stereo not given), the cytotoxicity at 10 µM is -40.1%.

Consider `CCc1c(C(=O)N2C[C@@H]3CC[C@H]2CN(c2cnccn2)C3)csc1C`, for which the cytotoxicity at 10 µM stood at 13.3%.

Regarding `CCn1ccnc1-c1nc2cc(S(=O)(=O)N3CCCC3)ccc2n1C`, the cytotoxicity at 10 µM is -22.3%. The figure for `CC(C(=O)N1CCCC1)N1CCC(c2nccn2CC2CCC2)CC1` (stereo not given) is -1.96%.

Take `Cn1nc(Cn2ccnc2)c2c1CN(C(=O)c1ccoc1)C2`: the cytotoxicity at 10 µM was -58.9%. As to `Cn1cc(CN2CCCN(C(=O)c3cn4ccccc4n3)CC2)cn1`, the cytotoxicity at 10 µM was -5.97%. Take `O=C(c1cscn1)N1CCCCC1c1nc2cc(F)ccc2[nH]1` (stereo not given): the cytotoxicity at 10 µM turned out to be 7.59%. The figure for `Cc1cc(C(=O)N2CCc3nc(C4CCCN4)ncc3C2)cs1` (stereo not given) is 2.56%; for `CCNC(=O)[C@@H]1CN(Cc2ccccc2)C[C@H]1C(=O)c1ccc(F)cc1` it is 3.38%. The figure for `CCN1CCC(NC(=O)CN2CCc3c(nc(C4CC4)n3C)C2)CC1` is -10.2%; for `CCc1n[nH]c(C2CN(C(=O)c3cc4c(s3)CCCC4)CCO2)n1` (stereo not given) it is -10.1%. With `CCc1noc(C(C)N(C)Cc2cc(Br)ccc2OC)n1` (stereo not given), the cytotoxicity at 10 µM was -5.04%. The figure for `CCc1nc(C)c(C(=O)NCCN2CCC(C)CC2)s1` is -5.6%; for `O=C(CC1CC1)N1C[C@@H](O)[C@H](N2CCN(c3ccccc3)CC2)C1` it is -0.38%. The figure for `Cc1nc(CN2CCC23CCN(Cc2ccoc2)CC3)cs1` is -109%. The figure for `CCCc1nc(N2CCCCCC2)c2c(n1)c(C)nn2CC` is 39.4%; for `CN1CCN([C@H]2COC[C@@H]3CN(Cc4cccnc4)C[C@@H]32)CC1` it is -77.9%; for `CCOC1COC2(CCN(c3ccccn3)CC2)C1` (stereo not given) it is 3.77%. On to `O=C(NCCCn1ccnc1)NCC(c1ccco1)N1CCCC1` (stereo not given), for which the cytotoxicity at 10 µM was -8.86%.

Take `Cc1nc(C2CCN(C(=O)c3cc(C4CC4)[nH]n3)CC2)no1`: the cytotoxicity at 10 µM was -6.44%.

On to `COCCN1C(=O)CO[C@H]2CN(Cc3ccccc3Cl)C[C@@H]21`, for which the cytotoxicity at 10 µM is -6.55%. The figure for `COc1cccc(COCC(=O)N2CCCC(c3cc(C)[nH]n3)C2)c1` (stereo not given) is -6.81%.

Take `Cc1nc(NS(=O)(=O)c2cc(C)c(Br)cc2C)no1`: the cytotoxicity at 10 µM worked out at 5.42%. The figure for `CCOCC(=O)N1Cc2nnn(C)c2C(COCc2ccccn2)C1` (stereo not given) is -3.23%. The figure for `Cc1cscc1C(=O)Nc1cncnc1N(C)C` is 0.137%; for `CCc1nc(CC(=O)N2CCn3c(C)nnc3C2)cs1` it is -9.57%. The figure for `Cn1ncc2c1CN(Cc1ccc(F)cc1)CC2COCC1CC1` (stereo not given) is 9.55%.
